Where a SMILES comes first, the peptide text is derived from it. [ ]: non-standard residue; d: D form. Cha = N[C@@H](CC1CCCCC1)C(=O)O; hLeu = CC(C)CC[C@H](N)C(=O)O
Experiments:
trypsin = assay: Enzymatic; assay type: in vitro ADME; conditions: trypsin in PBS, pH 7.4
Method in brief: (§1)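 Test peptide at 0.33 mM final in PBS (pH 7.4) with trypsin or chymotrypsin at 0.05 μg mL−1 final. Incubated at 37 °C with shaking (200 rpm) for 24 h. Fragments were identified by MALDI-TOF MS and ESI-TOF LC-MS.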

chymotrypsin = assay: Enzymatic; assay type: in vitro ADME; conditions: chymotrypsin in PBS, pH 7.4
Method in brief: as §1

ComD1 receptor [1] = molecular target: T1, ComD1 receptor (Streptococcus pneumoniae serotype 2, UniProt A0A0H2ZM50); assay: β-galactosidase competitive inhibition reporter assay, D39pcomX::lacZ; assay type: cell-based
T1 sequence (A0A0H2ZM50 1-441): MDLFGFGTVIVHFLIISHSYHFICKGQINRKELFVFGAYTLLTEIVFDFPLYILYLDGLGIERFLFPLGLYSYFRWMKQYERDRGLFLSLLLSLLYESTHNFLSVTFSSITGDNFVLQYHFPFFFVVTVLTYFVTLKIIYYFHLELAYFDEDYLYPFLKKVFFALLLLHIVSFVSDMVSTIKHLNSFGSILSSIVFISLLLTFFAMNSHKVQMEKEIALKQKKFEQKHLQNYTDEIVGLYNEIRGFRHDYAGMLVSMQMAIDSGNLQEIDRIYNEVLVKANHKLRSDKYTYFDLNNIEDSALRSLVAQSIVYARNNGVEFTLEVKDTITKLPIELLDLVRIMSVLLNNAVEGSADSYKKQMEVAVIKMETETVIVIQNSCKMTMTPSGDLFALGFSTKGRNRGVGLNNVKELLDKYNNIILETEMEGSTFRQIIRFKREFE
Method in brief: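 Early-exponential D39pcomX::lacZ in THY (OD600 0.30–0.35) was incubated 30 min at 37 °C. Cells were then Triton X-100-lysed and given ONPG (0.4 mg mL−1) for 3 h at 37 °C, quenched with sodium carbonate, and read at OD420/550 for Miller units.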

ComD1 receptor [2] = molecular target: T1, ComD1 receptor; assay: β-galactosidase activation reporter assay, D39pcomX::lacZ; assay type: cell-based
Method in brief: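 D39pcomX::lacZ was grown on THY agar (5% horse serum, 4 μg mL−1 chloramphenicol), then in THY overnight, diluted 1:50 and grown to OD600 0.30–0.35. […] After 30 min at 37 °C, cells were lysed with Triton X-100 and given ONPG (0.4 mg mL−1, pH 7.0) for 3 h. Reads: OD420/550, Miller units; EC50 by nonlinear regression.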

| SMILES | half-life at 0.33 mM (trypsin) [h] | half-life at 0.33 mM (chymotrypsin) [h] | IC50 (ComD1 receptor [1]) [nM] | EC50 (ComD1 receptor [2]) [nM] |
| --- | --- | --- | --- | --- |
| CC[C@H](C)[C@H](NC(=O)[C@H](Cc1ccccc1)NC(=O)[C@H](CC(=O)O)NC(=O)[C@H](CCCNC(=N)N)NC(=O)[C@H](Cc1ccccc1)NC(=O)[C@H](Cc1ccccc1)NC(=O)[C@H](CCCCN)NC(=O)[C@H](CO)NC(=O)[C@H](CC(C)C)NC(=O)[C@H](CCCNC(=N)N)NC(=O)[C@H](CCSC)NC(=O)[C@@H](N)CCC(=O)O)C(=O)N[C@@H](CC(C)C)C(=O)N[C@@H](CCC(N)=O)C(=O)N[C@@H](CCCNC(=N)N)C(=O)N[C@@H](CCCCN)C(=O)N[C@@H](CCCCN)C(=O)O [CSP1, reference compound] | 0.5 | 1 |  |  |
| CSCC[C@H](NC(=O)[C@H](C)N)C(=O)N[C@@H](CCCNC(=N)N)C(=O)N[C@@H](CC(C)C)C(=O)N[C@@H](CO)C(=O)N[C@@H](CCCCN)C(=O)N[C@@H](CC1CCCCC1)C(=O)N[C@@H](Cc1ccccc1)C(=O)N[C@@H](CCCNC(=N)N)C(=O)N[C@@H](CC(=O)O)C(=O)N[C@@H](Cc1ccccc1)C(=O)N[C@@H](CC1CCCCC1)C(=O)N[C@@H](CC(C)C)C(=O)N[C@@H](CCC(N)=O)C(=O)N[C@@H](CCCNC(=N)N)C(=O)N[C@@H](CCCCN)C(=O)N[C@@H](CCCCN)C(=O)O [CSP1-E1A/F7Cha/I12Cha] (H-AMRLSK[Cha]FRDF[Cha]LQRKK-OH) |  |  | 72 |  |
| CSCC[C@H](NC(=O)[C@H](C)N)C(=O)N[C@@H](CCCNC(=N)N)C(=O)N[C@@H](CC(C)C)C(=O)N[C@@H](CO)C(=O)N[C@@H](CCCCN)C(=O)N[C@@H](CC1CCCCC1)C(=O)N[C@@H](Cc1ccccc1)C(=O)N[C@@H](CCCNC(=N)N)C(=O)N[C@@H](CC(=O)O)C(=O)N[C@@H](Cc1ccccc1)C(=O)N[C@@H](CCC(C)C)C(=O)N[C@@H](CC(C)C)C(=O)N[C@@H](CCC(N)=O)C(=O)N[C@@H](CCCNC(=N)N)C(=O)N[C@@H](CCCCN)C(=O)N[C@@H](CCCCN)C(=O)O [CSP1-E1A/F7Cha/I12HLeu] (H-AMRLSK[Cha]FRDF[hLeu]LQRKK-OH) |  |  | 57 |  |
| CC[C@H](C)[C@H](NC(=O)[C@H](Cc1ccccc1)NC(=O)[C@H](CC(=O)O)NC(=O)[C@H](CCCNC(=N)N)NC(=O)[C@H](Cc1ccccc1)NC(=O)[C@H](CC1CCCCC1)NC(=O)[C@H](CCCCN)NC(=O)[C@H](CO)NC(=O)[C@H](CC(C)C)NC(=O)[C@H](CCCNC(=N)N)NC(=O)[C@H](CCSC)NC(=O)[C@H](C)N)C(=O)N[C@@H](CC(C)C)C(=O)N[C@@H](CCC(N)=O)C(=O)N[C@@H](CCCNC(=N)N)C(=O)N[C@@H](CCCCN)C(=O)N[C@@H](CCCCN)C(=O)O [CSP1-E1A/F7Cha] (H-AMRLSK[Cha]FRDFILQRKK-OH) | 4 | 4 | 36 |  |
| CC[C@H](C)[C@H](NC(=O)[C@H](Cc1ccccc1)NC(=O)[C@H](CC(=O)O)NC(=O)[C@H](CCCNC(=N)N)NC(=O)[C@H](Cc1ccccc1)NC(=O)[C@H](CCC(C)C)NC(=O)[C@H](CCCCN)NC(=O)[C@H](CO)NC(=O)[C@H](CC(C)C)NC(=O)[C@H](CCCNC(=N)N)NC(=O)[C@H](CCSC)NC(=O)[C@H](C)N)C(=O)N[C@@H](CC(C)C)C(=O)N[C@@H](CCC(N)=O)C(=O)N[C@@H](CCCNC(=N)N)C(=O)N[C@@H](CCCCN)C(=O)N[C@@H](CCCCN)C(=O)O [CSP1-E1A/F7HLeu] (H-AMRLSK[hLeu]FRDFILQRKK-OH) |  |  | 72 |  |
| CSCC[C@H](NC(=O)[C@@H](N)CCC(=O)O)C(=O)N[C@@H](CCCNC(=N)N)C(=O)N[C@@H](CC(C)C)C(=O)N[C@@H](CO)C(=O)N[C@@H](CCCCN)C(=O)N[C@@H](CC1CCCCC1)C(=O)N[C@@H](Cc1ccccc1)C(=O)N[C@@H](CCCNC(=N)N)C(=O)N[C@@H](CC(=O)O)C(=O)N[C@@H](Cc1ccccc1)C(=O)N[C@@H](CC1CCCCC1)C(=O)N[C@@H](CC(C)C)C(=O)N[C@@H](CCC(N)=O)C(=O)N[C@@H](CCCNC(=N)N)C(=O)N[C@@H](CCCCN)C(=O)N[C@@H](CCCCN)C(=O)O [CSP1-F7Cha/I12Cha] (H-EMRLSK[Cha]FRDF[Cha]LQRKK-OH) | 3 | 6 |  | < 1 |

From PMC8905529 (RSC Chemical Biology, 2022)
